The source made the active and inactive calls.

Series [1] has as its target 5-hydroxytryptamine receptor 2A (Homo sapiens, UniProt P28223). Nature of the series: Positive allosteric modulation of human 5-HT2AR expressed in CHO cells assessed as increase in 5-HT-induced intracellular calcium release at 0.000001 to 1 uM preincubated for 15 mins followed by 5-HT addition by calcium-4 dye based FLIPR assay. It counts as cell-based. The gist of the method: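 Human 5-HT2AR-CHO cells, same calcium assay: Calcium 4 dye with probenecid. Compound (1 pM, 1 nM, 1 μM) was given 15 min before a 5-HT concentration–response (10 pM–10 μM). Peak fluorescence was fit by 4-parameter regression.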
On the technique in general: Calcium flux is commonly read through the fluorescence of an indicator in the cells.

The subject of series [2] is Rattus norvegicus. Put plainly: Increase in WAY163909-induced suppression of spontaneous locomotor activity in Sprague-Dawley rat assessed as reduction in total ambulation at 5 mg/kg, ip cotreated with WAY163909 at 15 mins post 5-HT2C antagonist SB242084 treatment measured for 30 mins. The class given is functional, organism-based. The procedure, abridged: (§1)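 Rats (n = 9–10/group) received SB242084 (1 mg/kg ip) or vehicle (8% 2-hydroxypropyl-β-cyclodextrin) 15 min before ip WAY163909 (1 mg/kg) plus compound (5 mg/kg). They were placed in monitors immediately; ambulations and vertical activity were totalled over 30 min. Analysis: ANOVA with Bonferroni comparisons.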

The subject of series [3] is Rattus norvegicus. Nature of the series: Drug discrimination in WAY163909-trained Sprague-Dawley rat assessed as increase in WAY163909-appropriate lever responding at 0.5 mg/kg, ip treated 15 mins prior to test relative to control. It counts as functional. The procedure, abridged:
(§2)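 Water-restricted male Sprague–Dawley rats were trained to discriminate WAY163909 (0.75 mg/kg ip, 15 min pretreatment) from saline under FR20, to a criterion of ≥80% correct for 10 sessions. Test doses were given ip 15 min before test: compound alone (0.125–1.0 mg/kg) or compound 0.5 mg/kg plus WAY163909 0.5 mg/kg. Read-out was % drug-lever responding; only rats completing FR20 within 15 min were counted.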

A short description of series [4]: Volume of distribution at steady state in Sprague-Dawley rat at 5 mg/kg, iv administered as single dose. The class given is ADME, organism-based. As to conditions: in vivo.
Series [5] relates to Rattus norvegicus. Nature of the series: Increase in WAY163909-induced suppression of spontaneous locomotor activity in Sprague-Dawley rat assessed as reduction in total vertical activity at 5 mg/kg, ip cotreated with WAY163909 at 15 mins post 5-HT2C antagonist SB242084 treatment measured for 30 mins. It counts as functional, organism-based. The gist of the method: as §1
A short description of series [6]: Tmax in Sprague-Dawley rat at 10 mg/kg, po administered as single dose. It counts as ADME, organism-based. As to conditions: in vivo.
For series [7], the system named is Rattus norvegicus. Nature of the series: Drug discrimination in WAY163909-trained Sprague-Dawley rat assessed as increase in WAY163909-appropriate lever responding at 1 mg/kg, ip co-treated with WAY163909 15 mins prior to test relative to control. The class given is functional.
Series [8] deals with T1, 5-hydroxytryptamine receptor 2C (Homo sapiens) (UniProt P28335).
T1 sequence (whole entry): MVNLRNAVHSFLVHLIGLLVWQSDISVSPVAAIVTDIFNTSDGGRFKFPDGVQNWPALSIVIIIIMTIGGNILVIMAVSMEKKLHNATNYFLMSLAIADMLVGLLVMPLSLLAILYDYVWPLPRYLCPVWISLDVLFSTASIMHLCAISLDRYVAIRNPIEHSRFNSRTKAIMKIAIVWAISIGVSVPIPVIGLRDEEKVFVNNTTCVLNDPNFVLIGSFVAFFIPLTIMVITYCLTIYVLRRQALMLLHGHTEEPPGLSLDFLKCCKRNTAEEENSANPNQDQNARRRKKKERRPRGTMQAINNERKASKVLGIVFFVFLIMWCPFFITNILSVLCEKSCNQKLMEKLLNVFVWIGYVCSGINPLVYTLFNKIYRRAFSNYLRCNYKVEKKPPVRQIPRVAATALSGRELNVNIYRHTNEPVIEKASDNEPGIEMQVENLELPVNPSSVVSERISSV
Nature of the series: Positive allosteric modulation of human 5-HT2CR expressed in CHO cells assessed as increase in 5-HT-induced intracellular calcium release at 0.000001 to 1 uM preincubated for 15 mins followed by 5-HT addition by calcium-4 dye based FLIPR assay. The class given is functional, cell-based. The gist of the method: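 CHO cells stably expressing human unedited (INI) 5-HT2CR, passages 6–16, grown at 37 °C in medium with 5% FBS and hygromycin. Plated cells were serum-starved 3 h, then loaded 60 min at 37 °C plus 15 min at room temperature with Calcium 4 dye and 2.5 mM probenecid in HBSS pH 7.4. Compound (1 pM, 1 nM, 1 μM) was added 15 min before 5-HT (10 pM–10 μM), and fluorescence peak height was read.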

Series [9] deals with D(3) dopamine receptor (Homo sapiens) (UniProt P35462). Put plainly: Displacement of [3H]-N-methylspiperone from recombinant human D3R expressed in HEK cell membranes at 10 uM after 90 mins by scintillation counting method relative to control. The gist of the method: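 Single-concentration screen at 10 μM test compound, each target labelled with the radioligand given in the line. The read-out is mean % inhibition of specific radioligand binding (n = 4). Targets above 50% inhibition went on to full competition isotherms, and Ki came from best-fit IC50 by the Cheng–Prusoff equation.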
For orientation: Displacement assays read how much labelled ligand stays bound in the presence of the test substance.

The target of series [10] is 5-hydroxytryptamine receptor 6 (Homo sapiens) (UniProt P50406). Nature of the series: Displacement of [3H]-LSD from recombinant human 5-HT6R expressed in HEK cell membranes at 10 uM after 90 mins by scintillation counting method relative to control.
Series [11] concerns Rattus norvegicus. Put plainly: Drug discrimination in WAY163909-trained Sprague-Dawley rat assessed as increase in WAY163909-appropriate lever responding at 0.5 mg/kg, ip co-treated with WAY163909 15 mins prior to test relative to control. The class given is functional. The procedure, abridged: as §2
The nature of series [12]: Oral bioavailability in Sprague-Dawley rat at 10 mg/kg administered as single dose. The settings on record: in vivo. It counts as ADME, organism-based.
A further series concerns the target 5-HT2A receptor (Homo sapiens, UniProt P28223). Nature of the series: Displacement of [3H]-Ketanserin from recombinant human 5-HT2AR expressed in HEKT cell membranes at 10 uM after 90 mins by scintillation counting method relative to control. The settings on record: probe [3H]-Ketanserin.
Series [13] can be described thus: Terminal half life in Sprague-Dawley rat at 5 mg/kg, iv administered as single dose. The class given is ADME, organism-based. As to conditions: in vivo.
Another series concerns the target 5-HT2B receptor (Homo sapiens, UniProt P41595). Nature of the series: Displacement of [3H]-LSD from recombinant human 5-HT2BR expressed in HEK cell membranes at 10 uM after 90 mins by scintillation counting method relative to control. The settings on record: probe [3H]-LSD.
Series [14] in a line: Cmax in Sprague-Dawley rat at 10 mg/kg, po administered as single dose. It counts as ADME, organism-based. Also noted: dose 10 mg/kg, route oral. The settings on record: in vivo.
Series [15] has as its target D(2) dopamine receptor (Homo sapiens) (UniProt P14416). Put plainly: Displacement of [3H]-N-methylspiperone from recombinant human D2R expressed in fibroblast membranes at 10 uM after 90 mins by scintillation counting method relative to control. It counts as cell membranes.
Series [16] can be described thus: Terminal half life in Sprague-Dawley rat at 10 mg/kg, po administered as single dose. As to conditions: in vivo. It counts as ADME, organism-based.
Series [17] in a line: AUC (0 to infinity) in Sprague-Dawley rat at 10 mg/kg, po administered as single dose. Also noted: dose 10 mg/kg, time infinity, route oral. The class given is ADME, organism-based. The settings on record: in vivo.
For series [18], the target named is 5-hydroxytryptamine receptor 3A (Homo sapiens) (UniProt P46098). Nature of the series: Displacement of [3H]-LY278584 from recombinant human 5-HT3R expressed in HEK cell membranes at 10 uM after 90 mins by scintillation counting method relative to control.
5-hydroxytryptamine receptor 3A (Homo sapiens), sequence (P46098 whole entry): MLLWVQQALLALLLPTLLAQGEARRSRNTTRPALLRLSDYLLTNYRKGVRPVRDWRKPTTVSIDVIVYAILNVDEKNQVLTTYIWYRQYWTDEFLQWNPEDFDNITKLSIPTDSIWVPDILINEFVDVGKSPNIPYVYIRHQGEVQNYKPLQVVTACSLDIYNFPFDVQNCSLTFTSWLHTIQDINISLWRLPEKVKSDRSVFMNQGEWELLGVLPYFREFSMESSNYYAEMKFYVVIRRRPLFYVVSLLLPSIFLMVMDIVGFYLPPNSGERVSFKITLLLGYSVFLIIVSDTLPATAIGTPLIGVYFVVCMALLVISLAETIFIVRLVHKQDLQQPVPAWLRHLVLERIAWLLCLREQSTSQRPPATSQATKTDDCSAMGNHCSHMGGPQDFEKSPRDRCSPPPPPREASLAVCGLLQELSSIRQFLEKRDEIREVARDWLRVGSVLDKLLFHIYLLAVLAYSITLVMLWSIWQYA

D(3) dopamine receptor (Homo sapiens), sequence (P35462 whole entry): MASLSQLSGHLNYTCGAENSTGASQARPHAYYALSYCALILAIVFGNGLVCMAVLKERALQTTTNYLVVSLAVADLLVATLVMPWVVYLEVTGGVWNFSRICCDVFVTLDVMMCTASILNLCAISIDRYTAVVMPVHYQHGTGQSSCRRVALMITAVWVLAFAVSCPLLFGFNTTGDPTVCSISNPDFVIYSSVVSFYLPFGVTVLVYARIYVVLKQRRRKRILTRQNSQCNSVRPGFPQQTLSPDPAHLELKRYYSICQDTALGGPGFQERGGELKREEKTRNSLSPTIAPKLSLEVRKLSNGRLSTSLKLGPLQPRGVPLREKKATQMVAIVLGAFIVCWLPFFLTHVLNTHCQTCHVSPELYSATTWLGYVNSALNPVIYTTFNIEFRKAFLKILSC
5-hydroxytryptamine receptor 6 (Homo sapiens), sequence (P50406 whole entry): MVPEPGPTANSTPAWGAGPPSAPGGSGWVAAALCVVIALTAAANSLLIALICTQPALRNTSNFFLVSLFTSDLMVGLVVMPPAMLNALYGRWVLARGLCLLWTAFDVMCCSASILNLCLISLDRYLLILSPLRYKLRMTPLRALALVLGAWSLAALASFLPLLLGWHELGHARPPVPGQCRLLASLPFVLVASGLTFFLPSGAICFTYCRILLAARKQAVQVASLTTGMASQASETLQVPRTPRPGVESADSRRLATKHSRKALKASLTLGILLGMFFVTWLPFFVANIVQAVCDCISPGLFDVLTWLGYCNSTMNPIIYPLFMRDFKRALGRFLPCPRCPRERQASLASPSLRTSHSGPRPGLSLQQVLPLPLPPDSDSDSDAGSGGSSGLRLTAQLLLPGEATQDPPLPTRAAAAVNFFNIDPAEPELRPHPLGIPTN
5-HT2B receptor, sequence (P41595 whole entry): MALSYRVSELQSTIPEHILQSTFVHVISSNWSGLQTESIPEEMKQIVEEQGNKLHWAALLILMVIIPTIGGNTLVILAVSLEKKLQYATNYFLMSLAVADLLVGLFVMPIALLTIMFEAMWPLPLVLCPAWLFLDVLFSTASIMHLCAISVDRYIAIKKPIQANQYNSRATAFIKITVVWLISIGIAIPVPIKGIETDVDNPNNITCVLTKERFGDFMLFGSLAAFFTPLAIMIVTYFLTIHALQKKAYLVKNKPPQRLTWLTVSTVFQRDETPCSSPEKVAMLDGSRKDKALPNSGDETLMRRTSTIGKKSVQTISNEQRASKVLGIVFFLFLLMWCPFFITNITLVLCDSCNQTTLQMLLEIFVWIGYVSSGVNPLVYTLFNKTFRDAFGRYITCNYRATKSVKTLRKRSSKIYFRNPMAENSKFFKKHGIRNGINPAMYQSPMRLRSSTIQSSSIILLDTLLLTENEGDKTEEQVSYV
5-hydroxytryptamine receptor 2A, sequence (P28223 whole entry): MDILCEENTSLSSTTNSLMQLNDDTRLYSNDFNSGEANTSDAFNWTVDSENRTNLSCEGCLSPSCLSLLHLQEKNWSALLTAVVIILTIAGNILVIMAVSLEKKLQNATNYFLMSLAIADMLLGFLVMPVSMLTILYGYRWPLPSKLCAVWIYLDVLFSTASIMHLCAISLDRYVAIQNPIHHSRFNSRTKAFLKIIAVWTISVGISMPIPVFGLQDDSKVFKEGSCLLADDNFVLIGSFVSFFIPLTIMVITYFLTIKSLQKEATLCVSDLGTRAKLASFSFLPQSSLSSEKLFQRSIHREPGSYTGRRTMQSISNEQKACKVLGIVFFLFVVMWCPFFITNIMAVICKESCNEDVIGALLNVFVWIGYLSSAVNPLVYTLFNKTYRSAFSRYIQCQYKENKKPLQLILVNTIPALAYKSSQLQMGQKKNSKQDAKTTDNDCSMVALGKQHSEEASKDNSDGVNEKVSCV
5-HT2A receptor, sequence (P28223 whole entry): as above
D(2) dopamine receptor (Homo sapiens), sequence (P14416 whole entry): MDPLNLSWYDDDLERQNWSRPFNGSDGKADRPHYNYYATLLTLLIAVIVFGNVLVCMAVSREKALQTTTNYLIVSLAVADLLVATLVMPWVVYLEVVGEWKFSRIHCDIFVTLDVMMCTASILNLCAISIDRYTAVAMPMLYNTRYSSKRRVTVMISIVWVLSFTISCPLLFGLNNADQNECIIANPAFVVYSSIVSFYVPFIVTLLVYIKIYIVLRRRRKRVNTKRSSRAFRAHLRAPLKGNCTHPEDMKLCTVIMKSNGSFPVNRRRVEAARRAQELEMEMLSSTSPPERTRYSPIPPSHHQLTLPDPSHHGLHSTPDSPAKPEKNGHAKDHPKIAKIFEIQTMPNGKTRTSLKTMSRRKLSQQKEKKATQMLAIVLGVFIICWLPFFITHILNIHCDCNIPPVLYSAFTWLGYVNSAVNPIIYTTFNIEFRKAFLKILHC

Usually Vdss stands for the apparent volume that relates the amount in the body to the concentration in plasma or blood. A higher Vdss goes with wide distribution into tissue. As usually defined, the Tmax is the time from dosing to the highest level. As usually defined, the Emax is the greatest response seen or fitted, relative to the assay's reference. In general, inhibition refers to the share of the control response that was lost under treatment. By Cmax is commonly meant the maximum level reached in the sampled fluid or tissue. What is called AUC is concentration integrated over time. Low values mean low exposure, high ones high exposure. Take `CCCCCCCCCCC[C@@H]1CCN[C@H](C(=O)NCC(O)CO)C1` (relative stereo): the Activity result in series [1] is “Not Active”; in the series with Rattus norvegicus [3], 30%; in the series with Rattus norvegicus [11], 95%. The outcome with Rattus norvegicus [2] was inactive. This compound came in with a Vdss in series [4] of 35.07 L/kg. For the same compound, the outcome (in the series with Rattus norvegicus [5]; in [8]) was Active. Besides, in [6], the Tmax was 3.3 h. For the same compound, the Emax at 1 mg/kg with Rattus norvegicus [7] was found to be 45%. Further, the inhibition in series [9] was determined as 71.4%; in [10], 18.1%; in series [15] it was 28.8%; in [18], 27%. Moreover, the F in series [12] came out at 39.1%. Moreover, the inhibition at 1.5 h, 10 µM at 5-HT2A receptor was found to be 37.1%; on 5-HT2B receptor it was 15.1%. Also, the “beta t1/2” value came to 6.59 h in series [13] and 5.82 h in [16]. The same compound had a Cmax in [14] of 68.1 ng/mL. The AUC in series [17] is 737 ng·h/mL.
